Key:
[1] = target: T1, Glucocorticoid receptor (Rattus norvegicus) (UniProt P06536); assay: Relative affinity [Ka compound/Ka Dex] for glucocorticoid receptors in whole-cell competition assay
T1 sequence (whole entry): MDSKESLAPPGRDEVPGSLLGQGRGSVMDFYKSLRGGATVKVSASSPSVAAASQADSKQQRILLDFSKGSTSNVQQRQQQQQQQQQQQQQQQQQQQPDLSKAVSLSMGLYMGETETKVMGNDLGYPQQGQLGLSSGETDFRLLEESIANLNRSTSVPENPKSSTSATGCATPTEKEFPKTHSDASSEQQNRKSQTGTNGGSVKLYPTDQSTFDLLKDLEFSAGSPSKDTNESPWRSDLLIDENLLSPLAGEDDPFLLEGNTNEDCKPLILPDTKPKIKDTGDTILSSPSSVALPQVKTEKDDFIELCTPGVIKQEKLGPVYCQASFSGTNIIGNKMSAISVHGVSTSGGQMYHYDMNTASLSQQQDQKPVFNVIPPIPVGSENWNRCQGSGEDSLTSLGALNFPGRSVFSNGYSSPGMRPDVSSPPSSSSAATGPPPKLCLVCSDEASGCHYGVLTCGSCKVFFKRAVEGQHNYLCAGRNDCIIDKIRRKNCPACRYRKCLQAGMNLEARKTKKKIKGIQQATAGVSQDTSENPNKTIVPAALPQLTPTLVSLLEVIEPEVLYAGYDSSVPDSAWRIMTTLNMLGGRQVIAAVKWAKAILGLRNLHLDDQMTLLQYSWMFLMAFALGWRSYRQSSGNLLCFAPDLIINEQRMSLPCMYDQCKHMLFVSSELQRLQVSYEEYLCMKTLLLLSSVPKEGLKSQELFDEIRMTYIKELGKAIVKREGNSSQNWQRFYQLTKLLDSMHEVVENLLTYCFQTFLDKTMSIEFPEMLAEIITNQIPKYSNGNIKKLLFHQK
Outline: (§1)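 Competition with [3H]Dex for glucocorticoid receptors, in HTC cell cytosol (0 °C) or in intact HTC cells (30 min, 37 °C). Relative affinity is the ratio of Dex to steroid concentrations giving 50% inhibition of [3H]Dex binding, corrected by the Rodbard method for partial receptor occupancy by uncompeted [3H]Dex. Averages of 2–4 experiments.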

[2] = target: T1, Glucocorticoid receptor (Rattus norvegicus); assay: Relative affinity [Ka compound/Ka Dex] for glucocorticoid receptors in cell-free competition assay; outline: as §1
[3] = target: Glucocorticoid receptor (Rattus norvegicus) (UniProt P06536); conditions: filed as partial agonist
[4] = target: T1, Glucocorticoid receptor (Rattus norvegicus); assay: Dex-NCS incubation on the subsequent inhibition of exchange binding with [3H]dexamethasone measured at pH 7.6 at 1h.; conditions: concentration not given here
Outline: (§2)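 Crude HTC cytosol receptors in TAPS buffer were preincubated 3 h at 0 °C with Dex-NCS (290 or 580 nM) or cortisol (60 or 120 nM). Activated charcoal then removed free steroid and inactivated steroid-free receptors. Cytosol was adjusted to 1.9×10^-8 M [3H]Dex ± 575-fold unlabeled Dex and incubated for the stated times at 0 °C, final pH 8.8 or 7.6. Bound steroid was charcoal-separated; specific = total − nonspecific. Cortisol preincubation defined exchangeable binding. Run in duplicate; mean (SD, n).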

[5] = target: T1, Glucocorticoid receptor (Rattus norvegicus); assay: Dex-NCS incubation on the subsequent inhibition of exchange binding with [3H]Dexamethasone measured at pH 7.6 at 20h.; conditions: concentration not given here; outline: as §2
[6] = target: T1, Glucocorticoid receptor (Rattus norvegicus); assay: Dex-NCS incubation on the subsequent inhibition of exchange binding with [3H]dexamethasone measured at pH 8.8 at 3h.; conditions: concentration not given here; outline: as §2
[7] = target: T1, Glucocorticoid receptor (Rattus norvegicus); assay: Dex-NCS incubation on the subsequent inhibition of exchange binding with [3H]dexamethasone measured at pH 8.8 at 1h.; conditions: concentration not given here; outline: as §2
[8] = target: T1, Glucocorticoid receptor (Rattus norvegicus); assay: Dex-NCS incubation on the subsequent inhibition of exchange binding with [3H]dexamethasone measured at pH 7.6 at 3h.; conditions: concentration not given here; outline: as §2
[9] = target: T1, Glucocorticoid receptor (Rattus norvegicus); assay: Dex-NCS incubation on the subsequent inhibition of exchange binding with [3H]dexamethasone measured at pH 8.8 at 5h.; conditions: concentration not given here; outline: as §2
[10] = target: T1, Glucocorticoid receptor (Rattus norvegicus); assay: Dex-NCS incubation on the subsequent inhibition of exchange binding with [3H]dexamethasone measured at pH 7.6 at 5h.; conditions: concentration not given here; outline: as §2

Relative affinity [1] | Relative affinity [2] | Agonist [3] | inhibition [4] [%] | inhibition [5] [%] | inhibition [6] [%] | inhibition [7] [%] | inhibition [8] [%] | inhibition [9] [%] | inhibition [10] [%] | SMILES
0.0087 | 0.079 | – | – | – | – | – | – | – | – | C[C@@H]1CC2C3CCC4=CC(=O)C=C[C@]4(C)[C@@]3(F)[C@@H](O)C[C@]2(C)[C@@]1(O)C(=O)COC(=O)c1c(C(F)(F)F)cccc1C(F)(F)F (some centres not stated)
0.063 | 0.021 | Partial agonist | – | – | – | – | – | – | – | C[C@@H]1CC2C3CCC4=CC(=O)C=C[C@]4(C)[C@@]3(F)[C@@H](O)C[C@]2(C)[C@@]1(O)C(=O)CBr (some centres not stated)
– | – | – | 63.2 | 45.7 | 37 | 43.8 | 60.5 | 34.1 | 56.6 | C[C@@H]1CC2C3CCC4=CC(=O)C=C[C@]4(C)[C@@]3(F)[C@@H](O)C[C@]2(C)[C@@]1(O)C(=O)CSCCN=C=S (some centres not stated)

Reference: ChEMBL document CHEMBL1125707, “Dexamethasone 21-(beta-isothiocyanatoethyl) thioether: a new affinity label for glucocorticoid receptors” (J Med Chem, 1991)
